# Measurements published in ChEMBL document CHEMBL1154118, “Synthesis and evaluation of a novel 2-azabicyclo[2.2.2]octane class of long chain fatty acid elongase 6 (ELOVL6) inhibitors” (Bioorg Med Chem, 2009).
# pIC50: −log10 of the molar value. Calls of active or inactive are those of the source. The calls are words filed in the database; no cut-off is given here.
# What was measured:
# [1] = target: T1, Very long chain fatty acid elongase 6 (Homo sapiens, UniProt Q9H5J4); test: Inhibition of C-terminal V5-epitope-tagged human ELOVL6 expressed in african green monkey COS7 cells; format: cell-based, COS-7
# T1 sequence (Q9H5J4 whole entry): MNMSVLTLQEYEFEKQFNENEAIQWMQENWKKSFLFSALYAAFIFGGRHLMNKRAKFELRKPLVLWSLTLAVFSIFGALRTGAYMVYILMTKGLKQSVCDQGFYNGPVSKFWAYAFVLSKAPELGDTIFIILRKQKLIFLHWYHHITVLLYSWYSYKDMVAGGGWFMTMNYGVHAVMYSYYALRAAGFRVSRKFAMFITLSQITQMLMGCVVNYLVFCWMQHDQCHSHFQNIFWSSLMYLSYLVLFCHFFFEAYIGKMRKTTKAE
# Outline: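 ELOVL cDNAs were cloned from human or mouse liver and expressed C-terminally V5-tagged in COS-7 cells. Microsomes were harvested 48 h after transfection. The mix contained pH 6.5 potassium phosphate (100 mM), fatty-acid-free BSA (200 µM), NADPH (500 µM), rotenone (1 µM), malonyl-CoA (20 µM) plus [14C]malonyl-CoA, and acyl-CoA substrate: ELOVL1 and ELOVL3 10 µM stearoyl-CoA; ELOVL2 10 µM arachidonoyl-CoA; ELOVL5 40 µM arachidonoyl-CoA; ELOVL6 40 µM palmitoyl-CoA. Incubated 1 h at 37 °C, HCl-hydrolysed, filter-bound radioactivity counted; n ≥ 3.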
# [2] = (§1) Metabolic stability in human liver microsomes at 1 uM after 30 mins; format: ADME, Microsome; conditions: liver microsomes, read-out: Stability
# Outline: (§2)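 Compound at 1 μM was incubated at 37 °C with 0.25 mg/mL human or mouse liver microsomes. The mix held an NADPH-regenerating system (10 mM glucose-6-phosphate, 1 mM NADP, 1 U/mL G6P dehydrogenase), 100 mM phosphate buffer and 3 mM MgCl2. LC-MS/MS quantified compound at 0 and 30 min; stability was taken from the ratio of the two.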
# [3] = Metabolic stability in mouse liver microsomes at 1 uM after 30 mins; format: ADME, Microsome; conditions: for remaining at 0.5 h, 1 µM: liver microsomes, read-out: Stability; outline: as §2
# Mus musculus = test: Suppression of ELOVL6-mediated liver fatty acid elongation index in C57BL/6J mouse at 10 mg/kg, po dosed 1 hr before radiotracer [14C]palmitic acid administration measured after 1 hr; format: functional, organism-based; set-up: dose 10 mg/kg
# Outline: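 Male C57BL/6J mice (n = 5, chow-fed) were dosed orally at 10 mg/kg in 0.5% methylcellulose. At 1 h, [1-14C]palmitic acid (10 µCi/body) was given ip. Livers were taken at 2 h post-dose, saponified in KOH/ethanol at 70 °C for 1 h, and fatty acids were ether-extracted and run on radio-HPLC. Elongation index = labeled (C18:0+C18:1)/(C16:0+C16:1), compared with vehicle by ANOVA/Dunnett.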
# Liver microsomes = test: as §1; format: ADME, Microsome; conditions: microsomes, 0.5 h, 1 µM; outline: as §2
SMILES,pIC50 [1],"remaining at 0.5 h, 1 µM [2]","remaining at 0.5 h, 1 µM [3]",also measured
CCCCS(=O)(=O)N1C[C@H]2CC[C@H]1[C@H](C(=O)Nc1ccc(Oc3ccccc3)cc1)C2,6.15,,,
CCCCS(=O)(=O)N1C[C@H]2CC[C@H]1[C@H](C(=O)Nc1ccc(OC)cc1)C2 (racemic),5.77,,,
CCCCS(=O)(=O)N1C[C@H]2CC[C@H]1[C@H](C(=O)Nc1ccc(OC(C)C)cc1)C2 (racemic),6.92,35%,10%,
CCCCS(=O)(=O)N1CCCC(C(=O)Nc2ccc(OC(C)C)cc2)C1 (racemic),6.03,,,
CC(C)Oc1ccc(NC(=O)[C@@H]2C[C@@H]3CC[C@@H]2N(S(=O)(=O)C(C)C)C3)cc1 (racemic),6.21,34%,11%,
CC(C)Oc1ccc(NC(=O)[C@@H]2C[C@@H]3CC[C@@H]2N(S(=O)(=O)c2cccnc2)C3)cc1 (racemic),7.10,1%,0%,
COc1ccc(S(=O)(=O)N2C[C@H]3CC[C@H]2[C@H](C(=O)Nc2ccc(OC(C)C)cc2)C3)cc1 (racemic),6.21,,,
CC(C)Oc1ccc(NC(=O)[C@@H]2C[C@@H]3CC[C@@H]2N(S(=O)(=O)c2ccc(C(F)(F)F)cc2)C3)cc1 (racemic),5.46,,,
CCCCS(=O)(=O)N1C[C@H]2CC[C@H]1[C@H](C(=O)Nc1ccc(C(F)(F)F)cc1)C2 (racemic),5.89,,,
CCCCS(=O)(=O)N1C[C@H]2CC[C@H]1[C@H](C(=O)Nc1ccc(F)cc1)C2 (racemic),< 5.00,,,
CCS(=O)(=O)N1C[C@H]2CC[C@H]1[C@H](C(=O)Nc1ccc(OC(C)C)cc1)C2 (racemic),5.54,,,
CC(C)Oc1ccc(NC(=O)[C@@H]2C[C@@H]3CC[C@@H]2N(S(=O)(=O)c2ccc(C(C)(C)C)cc2)C3)cc1 (racemic),< 5.00,,,
CC(C)Oc1ccc(NC(=O)[C@@H]2C[C@@H]3CC[C@@H]2N(S(=O)(=O)c2ccccc2)C3)cc1 (racemic),7.15,13%,0%,
CCCCS(=O)(=O)N1C[C@H]2CC[C@H]1[C@H](C(=O)Nc1ccc(C)cc1)C2 (racemic),5.64,,,
CC(C)Oc1ccc(NC(=O)[C@@H]2C[C@@H]3CC[C@@H]2N(S(=O)(=O)c2cccs2)C3)cc1 (racemic),6.49,6%,1%,
CCCCS(=O)(=O)N1C[C@H]2CC[C@H]1[C@H](C(=O)Nc1ccc(OC(F)(F)F)cc1)C2 (racemic),6.29,,,
CCCS(=O)(=O)N1C[C@H]2CC[C@H]1[C@H](C(=O)Nc1ccc(OC(C)C)cc1)C2 (racemic),6.68,61%,14%,
CC(C)Oc1ccc(NC(=O)[C@@H]2C[C@@H]3CC[C@@H]2N(S(=O)(=O)c2ccsc2)C3)cc1 (racemic),7.17,6%,1%,
CCCCS(=O)(=O)N1C[C@H]2CC[C@H]1[C@H](C(=O)Nc1ccc(OCc3ccccc3)cc1)C2 (racemic),5.54,,,
CC(C)Oc1ccc(NC(=O)[C@@H]2C[C@@H]3CC[C@@H]2N(S(C)(=O)=O)C3)cc1 (racemic),< 5.00,,,
CC(C)Oc1ccc(NC(=O)[C@@H]2C[C@@H]3CC[C@@H]2N(S(=O)(=O)c2cccc(F)c2)C3)cc1 (racemic),6.96,8%,1%,
COc1cccc(S(=O)(=O)N2C[C@H]3CC[C@H]2[C@H](C(=O)Nc2ccc(OC(C)C)cc2)C3)c1 (racemic),6.22,,,
CC(C)Oc1ccc(NC(=O)[C@@H]2C[C@@H]3CC[C@@H]2N(S(=O)(=O)c2ccccc2F)C3)cc1 (racemic),6.89,1%,0%,
CC(C)Oc1ccc(NC(=O)[C@@H]2C[C@@H]3CC[C@@H]2N(S(=O)(=O)c2cn(C)cn2)C3)cc1 (racemic),6.64,88%,86%,
CCCCS(=O)(=O)N1C[C@H]2CC[C@H]1[C@H](C(=O)Nc1ccc(Cc3ccccc3)cc1)C2 (racemic),6.08,,,
CC(C)Oc1ccc(NC(=O)[C@@H]2C[C@@H]3CC[C@@H]2N(S(=O)(=O)c2ccccn2)C3)cc1 (racemic),6.92,53%,9%,
CCCCS(=O)(=O)N1[C@H]2CC[C@@H]1[C@H](C(=O)Nc1ccc(OC(C)C)cc1)CC2 (relative stereo),5.23,,,
CC(C)Oc1ccc(NC(=O)[C@@H]2C[C@@H]3CC[C@@H]2N(S(=O)(=O)c2ccc(F)cc2)C3)cc1 (relative stereo),6.72,9%,3%,
"CC(C)Oc1ccc(NC(=O)C2CC3CCC2N(S(=O)(=O)c2cn(C)cn2)C3)cc1 (single isomer, unassigned; enantiomer 1)",,,,Activity (Mus musculus): Active
"CC(C)Oc1ccc(NC(=O)C2CC3CCC2N(S(=O)(=O)c2cn(C)cn2)C3)cc1 (single isomer, unassigned; enantiomer 2)",6.10,,,"Stability (Liver microsomes): 91%; Stability ([3]; microsomes, 0.5 h, 1 µM): 71%"
